Experimental data reported in ChEMBL document CHEMBL2331476, “A novel semisynthetic flavonoid 7-O-galloyltaxifolin upregulates heme oxygenase-1 in RAW264.7 cells via MAPK/Nrf2 pathway” (J Med Chem, 2013).
Active and inactive are the calls of the source. The calls are words filed in the database; no cut-off is given here.

Experiments:
[1] = molecular target: Mitogen-activated protein kinase 1 (Mus musculus) (UniProt P63085); experiment: Activation of ERK2 in mouse RAW264.7 cells assessed as phosphorylation at Thr185/Tyr187 at 50 uM after 30 mins by Western blotting analysis; type: cell-based
Mitogen-activated protein kinase 1 (Mus musculus), sequence (P63085 whole entry): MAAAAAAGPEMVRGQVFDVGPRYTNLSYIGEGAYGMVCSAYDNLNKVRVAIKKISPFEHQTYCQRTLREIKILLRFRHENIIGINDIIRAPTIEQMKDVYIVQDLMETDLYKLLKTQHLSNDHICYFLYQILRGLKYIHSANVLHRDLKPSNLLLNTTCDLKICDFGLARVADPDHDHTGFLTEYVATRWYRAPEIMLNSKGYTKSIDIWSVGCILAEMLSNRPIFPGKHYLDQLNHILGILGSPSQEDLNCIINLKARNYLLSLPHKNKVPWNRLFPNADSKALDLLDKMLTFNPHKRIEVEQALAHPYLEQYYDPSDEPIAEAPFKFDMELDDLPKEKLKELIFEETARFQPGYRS
How it was run: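 RAW264.7 cells (passage 5-25) seeded at 1 × 10⁵ cells/cm², serum-starved overnight, then exposed in serum-free medium for 30 min to 3 h; 0.1% DMSO vehicle; 75 ng/mL EGF for 30 min as positive control. Whole-cell lysates (20 μg/lane) on 10% SDS-PAGE, blotted for phospho-ERK1 (Thr202/Tyr204), phospho-ERK2 (Thr185/Tyr187) and total ERK1/2, chemiluminescent detection.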

[2] = molecular target: T1, Nuclear factor erythroid 2-related factor 2 (Mus musculus) (UniProt Q60795); experiment: Activation of Nrf2 in mouse RAW264.7 cells assessed as upregulation of HO1 protein expression at 50 uM after 6 hrs by Western blotting analysis relative to untreated control; type: cell-based
T1 sequence (whole entry): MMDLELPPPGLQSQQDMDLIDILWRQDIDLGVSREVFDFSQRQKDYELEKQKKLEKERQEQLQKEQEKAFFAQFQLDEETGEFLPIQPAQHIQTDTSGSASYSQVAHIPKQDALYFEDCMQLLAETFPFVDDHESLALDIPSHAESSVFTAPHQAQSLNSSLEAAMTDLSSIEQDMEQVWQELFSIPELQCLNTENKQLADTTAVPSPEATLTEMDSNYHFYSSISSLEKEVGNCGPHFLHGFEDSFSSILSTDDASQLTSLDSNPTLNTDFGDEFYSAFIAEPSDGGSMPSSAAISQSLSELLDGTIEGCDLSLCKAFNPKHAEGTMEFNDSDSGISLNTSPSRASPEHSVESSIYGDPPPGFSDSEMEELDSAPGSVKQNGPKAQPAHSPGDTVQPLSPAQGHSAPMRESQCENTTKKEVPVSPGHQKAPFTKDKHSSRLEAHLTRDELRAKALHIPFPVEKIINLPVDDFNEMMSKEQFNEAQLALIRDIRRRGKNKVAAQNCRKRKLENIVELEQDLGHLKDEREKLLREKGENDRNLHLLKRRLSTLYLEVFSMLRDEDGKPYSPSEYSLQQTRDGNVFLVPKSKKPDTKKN
How it was run: (§1)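 HO-1 protein in whole-cell lysates (20 μg/lane) of serum-starved RAW264.7 cells after 6 h at 10-50 μM or 50 μM for 1-6 h in serum-free medium, 0.1% DMSO control. Chemiluminescent Western blot; HO-1 densitometry normalized to actin, mean of three experiments.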

[3] = molecular target: T1, Nuclear factor erythroid 2-related factor 2 (Mus musculus); experiment: Activation of Nrf2 in mouse RAW264.7 cells assessed as nuclear accumulation at 50 uM after 3 hrs by Western blotting analysis; type: cell-based
How it was run: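 RAW264.7 cells (passage 5−25) seeded at 1 × 10⁵ cells/cm², switched to serum-free medium after 8 h, left overnight, then treated 3 h in serum-free medium; 0.1% DMSO vehicle control. Cells were swollen in hypotonic HEPES/NP-40 buffer for the cytosolic fraction and nuclei extracted in high-salt buffer. Blots loaded 30 μg/lane, Nrf2 densitometry normalized to actin, mean of three experiments.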

[4] = molecular target: T1, Nuclear factor erythroid 2-related factor 2 (Mus musculus); experiment: Activation of Nrf2 in mouse RAW264.7 cells assessed as nuclear accumulation at 50 uM after 1 hr by Western blotting analysis; type: cell-based
How it was run: (§2)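 Serum-starved RAW264.7 cells treated 30 min to 3 h (10-50 μM for 3 h, or 50 μM time course); 0.1% DMSO control, 50 μM quercetin positive control. Cytosolic fraction from hypotonic HEPES pH 7.9 buffer with 0.1% NP-40; nuclear fraction by 420 mM NaCl extraction. 30 μg/lane blotted for Nrf2 and actin; Nrf2/actin densitometry, mean of three experiments.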

[5] = molecular target: T1, Nuclear factor erythroid 2-related factor 2 (Mus musculus); experiment: Activation of Nrf2 in mouse RAW264.7 cells assessed as cytosolic accumulation at 25 uM after 3 hrs by Western blotting analysis; type: cell-based; how it was run: as §2
[6] = molecular target: T1, Nuclear factor erythroid 2-related factor 2 (Mus musculus); experiment: Activation of Nrf2 in mouse RAW264.7 cells assessed as reduction of KEAP1 protein level at 50 uM after 1 to 6 hr by Western blotting analysis; type: cell-based; settings: TDE = time-dependent effect
How it was run: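 Whole-cell lysates (20 μg/lane) from serum-starved RAW264.7 cells given 10-50 μM for 6 h or 50 μM for 1-6 h in serum-free medium, 0.1% DMSO vehicle. Keap1 and actin detected by chemiluminescent Western blot; Keap1 band intensity normalized to actin, mean of three experiments.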

[7] = molecular target: MAP kinase p38 (Homo sapiens) (UniProt O15264+Q15759+Q16539+P53778); experiment: Activation of p38MAPK in mouse RAW264.7 cells assessed as phosphorylation at Thr180/Tyr182 at 50 uM after 1 hr by Western blotting analysis; type: cell-based
How it was run: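 p38 phosphorylation at Thr180/Tyr182 and total p38 probed in whole-cell lysates (35 μg/lane) of serum-starved RAW264.7 cells treated for 30 min to 4 h in serum-free medium. Positive controls were 5 μM anisomycin or 75 ng/mL EGF for 30 min. Chemiluminescent Western detection.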

[8] = molecular target: T1, Nuclear factor erythroid 2-related factor 2 (Mus musculus); experiment: Activation of Nrf2 in mouse RAW264.7 cells assessed as induction of Hmox1 mRNA expression at 50 uM after 6 hrs by real-time PCR analysis in presence of PD98059; type: cell-based
How it was run: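 Pretreatment 30 min with 0.1% DMSO, 15 μM PD98059, 15 μM SB203580 or 30 μM SP600125, then 50 μM agent for 6 h in serum-free medium. Hmox1 mRNA by TaqMan qPCR normalized to Gapdh, given as percent of agent-induced expression; mean ± SD of three experiments.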

[9] = molecular target: T1, Nuclear factor erythroid 2-related factor 2 (Mus musculus); experiment: Activation of Nrf2 in mouse RAW264.7 cells assessed as upregulation of HO1 protein expression at 50 uM after 3 hrs by Western blotting analysis; type: cell-based; how it was run: as §1
[10] = molecular target: Mitogen-activated protein kinase 9/10 (Mus musculus) (UniProt Q9WTU6+Q61831); experiment: Activation of JNK2/3 in mouse RAW264.7 cells assessed as phosphorylation at 50 uM after 30 mins by Western blotting analysis; type: cell-based
Mitogen-activated protein kinase 9/10 (Mus musculus), sequence (Q61831 whole entry, looked up): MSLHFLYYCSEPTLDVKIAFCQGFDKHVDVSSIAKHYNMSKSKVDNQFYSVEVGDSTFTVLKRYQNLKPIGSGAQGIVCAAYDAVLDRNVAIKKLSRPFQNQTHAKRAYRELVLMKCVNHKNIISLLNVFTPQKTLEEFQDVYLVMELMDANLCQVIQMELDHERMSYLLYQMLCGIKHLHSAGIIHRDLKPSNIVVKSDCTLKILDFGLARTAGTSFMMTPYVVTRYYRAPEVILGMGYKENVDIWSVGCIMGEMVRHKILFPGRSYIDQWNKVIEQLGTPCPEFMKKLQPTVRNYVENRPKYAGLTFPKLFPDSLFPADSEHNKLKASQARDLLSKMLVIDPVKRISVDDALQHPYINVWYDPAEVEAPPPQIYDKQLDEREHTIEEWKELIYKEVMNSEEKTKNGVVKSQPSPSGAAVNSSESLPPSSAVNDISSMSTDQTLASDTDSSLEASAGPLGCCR
Mitogen-activated protein kinase 9/10 (Mus musculus), sequence (Q9WTU6 whole entry, looked up): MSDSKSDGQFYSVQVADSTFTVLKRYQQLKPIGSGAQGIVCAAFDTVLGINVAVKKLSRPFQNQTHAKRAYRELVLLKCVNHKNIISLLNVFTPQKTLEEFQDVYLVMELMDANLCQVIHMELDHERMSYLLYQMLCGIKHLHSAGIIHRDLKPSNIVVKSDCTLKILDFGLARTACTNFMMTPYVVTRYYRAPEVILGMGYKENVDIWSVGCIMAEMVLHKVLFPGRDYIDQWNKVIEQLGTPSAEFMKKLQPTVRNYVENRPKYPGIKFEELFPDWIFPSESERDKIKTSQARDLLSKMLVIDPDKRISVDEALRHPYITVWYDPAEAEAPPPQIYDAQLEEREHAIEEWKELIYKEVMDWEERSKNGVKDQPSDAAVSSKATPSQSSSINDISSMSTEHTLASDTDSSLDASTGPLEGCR
How it was run: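 Serum-starved RAW264.7 cells exposed in serum-free medium for 30 min to 4 h; 5 μM anisomycin for 30 min as positive control. Whole-cell lysates (30 μg/lane) blotted for JNKs dually phosphorylated at Thr183/Tyr185 and total JNKs, chemiluminescent detection.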

[11] = molecular target: T1, Nuclear factor erythroid 2-related factor 2 (Mus musculus); experiment: Activation of Nrf2 in mouse RAW264.7 cells assessed as upregulation of HO1 protein expression at 25 uM after 6 hrs by Western blotting analysis; type: cell-based; how it was run: as §1
[12] = molecular target: T1, Nuclear factor erythroid 2-related factor 2 (Mus musculus); experiment: Activation of Nrf2 in mouse RAW264.7 cells assessed as cytosolic accumulation at 50 uM after 2 hrs by Western blotting analysis; type: cell-based; how it was run: as §2
[13] = tested on: RAW264.7; experiment: Drug uptake in mouse RAW264.7 cells measured per 10^6 cells at 50 uM after 3 hrs; type: ADME, cell-based; settings: raw264.7, 3 h
How it was run: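 Cells given 50 μM for up to 6 h, then scraped, washed twice in PBS and sonicated in methanol with 5% acetic acid. Supernatant analysed by UPLC on a phenyl column (water/1% acetic acid/methanol to methanol gradient, 35 °C) with negative ESI-QqTOF MS. Contents expressed as nmol per 10⁶ cells.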

SMILES: O=C(Oc1cc(O)c2c(c1)O[C@H](c1ccc(O)c(O)c1)[C@@H](O)C2=O)c1cc(O)c(O)c(O)c1
- Activity [1]: Active
- fold change (FC) [2]: 2.5
- Activity [3]: Active
- Activity [4]: Active
- Activity [5]: Active
- Activity [6]: tde
- Activity [7]: Active
- Activity [8]: inactive
- fold change (FC) [9]: 1.3
- Activity [10]: Active
- fold change (FC) [11]: 1.6
- Activity [12]: Active
- Drug uptake [13]: 1.03 nmol
